Bioassay records (PubChem)
The list is not random: actives were taken first. Their share in the collection is about 1.9%.
SR-BI HDL uptake: mouse SR-BI HDL lipid transfer inhibition; Q61009; ldlA[mSR-BI] CHO cells, DiI-HDL uptake fluorescence, 3 h; inhibition, % at 12.5 µM; hit rate 0.96% among 320,000; AID 488896;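 active = mean replicate inhibition of at least 70% and a set share of replicates each scoring 70 or more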;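 also: 0% = median of neutral control wells and 100% = median of positive control wells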
Neddyl block: inhibitors of human cullin neddylation | hit rate 0.58% among 360,000 | TR-FRET cullin neddylation, biochemical | AID 651699 | inhibition, % at 25 µM | P61081+Q13564; in the data active = inhibition above about 36%
SR-BI uptake up: SR-BI HDL lipid transfer activation; hit rate 0.096% among 320,000; CHO ldlA[mSR-BI] cells, DiI-HDL uptake fluorescence, 3 h; 100 = double the neutral-control signal; activation, % at 12.5 µM;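 active = mean replicate activation of at least 60% and every replicate at or above 60%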;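 also: 0% = median plate neutral-control signal and 100% = twice that signal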
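Material: SR-BI-overexpressing, LDLR-lacking CHO cells; schedule: compound exposure 3 h, 37 °C; reagent: DiI-labelled HDL at 10 µg/mL final; technique: bottom-read fluorescence, 550/595 nm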
UBC13 inh: blocks human UBC13 polyubiquitin chain formation; AID 485273; TR-FRET; P61088; inhibition, % at 20 µM; hit rate 0.47% among 330,000; in the data active = inhibition above about 45%, passing the limit was not always enough
Numbers without * were called inactive.

`O=C(Nc1nc(-c2ccc(F)cc2)cs1)c1cccc(N2C(=O)CCC2=O)c1` gave SR-BI HDL uptake 81.3*, Neddyl block -24.1, SR-BI uptake up -81.3 and UBC13 inh 3.9.
Screening NC(=S)N/N=C/c1ccc(-c2cc(Cl)c(Cl)cc2Cl)o1 returned SR-BI HDL uptake 81.6*, Neddyl block 1.4, SR-BI uptake up -81.6 and UBC13 inh -8.8.
Screening COc1ccc(CNn2c(-c3cccc(C)c3)nc3ccccc3c2=O)cc1OC returned SR-BI HDL uptake 29.9, Neddyl block -7.5, SR-BI uptake up -29.9 and UBC13 inh -7.3.
`CCCOc1cccc(-c2cc(C(=O)NN)c3ccccc3n2)c1` gave SR-BI HDL uptake 84.4*, Neddyl block -6.4, SR-BI uptake up -84.4 and UBC13 inh 0.4.
`Cn1c2c(c3ccccc31)CCN1CCC[C@]21c1ccccc1` gave SR-BI HDL uptake 0.4, Neddyl block 1.3, SR-BI uptake up -0.4 and UBC13 inh -2.3.
`CCCCCCCC(=O)Nc1ccc(C(=O)N/N=C/c2cccc([N+](=O)[O-])c2)cc1` gave SR-BI HDL uptake 86.9*, Neddyl block -2.3, SR-BI uptake up -86.9 and UBC13 inh -25.3.
COCC(C)NC(=O)c1cc(OC)cc(OC)c1 (stereo not given) was read as SR-BI HDL uptake -22.4, Neddyl block -3.2, SR-BI uptake up 22.4 and UBC13 inh -10.2.
For O=C(Nc1sc2c(c1C(=O)NCCCO)CCCC2)c1ccccc1 the results were SR-BI HDL uptake 49.6, Neddyl block 30.4, SR-BI uptake up -49.6 and UBC13 inh 17.0.
Screening COc1ccc(C2C=C(C)Nc3ncnn32)cc1 (stereo not given) returned SR-BI HDL uptake -10.1, SR-BI uptake up 10.1 and UBC13 inh 14.8.
`COc1ccc(NC(=O)c2cc(-c3ccc(OC)c(OC)c3)nc3ccccc23)c(OC)c1` gave SR-BI HDL uptake 94.7*, Neddyl block -13.4, SR-BI uptake up -94.7 and UBC13 inh 4.4.
Screening COc1ccccc1OCCSc1nc2ccccc2n1CC(=O)O returned Neddyl block 2.5.
COc1ccc(N2CCN(C(=O)Cc3csc(NC(=O)Nc4ccccc4OC)n3)CC2)cc1 was read as SR-BI HDL uptake 80.3*, Neddyl block -4.3, SR-BI uptake up -80.3 and UBC13 inh -1.0.
Screening CCCCN(CC)Cc1c(O)ccc2c(-c3ccccc3)cc(=O)oc12 returned SR-BI HDL uptake 10.8, Neddyl block 42.6*, SR-BI uptake up -10.8 and UBC13 inh 12.3.
`O=c1[nH][nH]c(-c2ccccc2O)c1C(C[N+](=O)[O-])c1ccc(Br)cc1` (stereo not given) gave SR-BI HDL uptake 8.6, Neddyl block 14.4, SR-BI uptake up -8.6 and UBC13 inh 7.2.
For O=C(N/N=C/c1cn(-c2ccccc2)nc1-c1cccnc1)c1ccc(F)cc1 the results were SR-BI HDL uptake 59.1, Neddyl block -11.3, SR-BI uptake up -59.1 and UBC13 inh -17.0.
For Oc1cccc(NC(=S)N=Nc2c(O)[nH]c3ccccc23)c1 the results were SR-BI HDL uptake 16.2, Neddyl block -30.2, SR-BI uptake up -16.2 and UBC13 inh inconclusive.
CCC(=O)N1N=C(c2cccs2)CC1c1ccc(C)cc1 (stereo not given) was read as SR-BI HDL uptake 18.3, Neddyl block 52.2*, SR-BI uptake up -18.3 and UBC13 inh -1.7.
O=C(N/C=N/OCc1ccc(Cl)cc1Cl)NOCc1ncc(C(F)(F)F)cc1Cl was read as SR-BI HDL uptake 83.2*, Neddyl block 2.6, SR-BI uptake up -83.1 and UBC13 inh 3.7.
Cc1cccc(NC(=O)c2sc3nc4c(c(-c5cccs5)c3c2N)CN(C)CC4)c1 was read as SR-BI HDL uptake 82.8*, Neddyl block -29.6, SR-BI uptake up -82.8 and UBC13 inh -57.4.
`Nc1ccccc1S(=O)(=O)c1ccccc1N` gave SR-BI HDL uptake 22.8, Neddyl block 4.9, SR-BI uptake up -22.8 and UBC13 inh 3.4.
For COc1ccccc1NC(=O)Nc1nc(CC(=O)Nc2cccc(F)c2)cs1 the results were SR-BI HDL uptake 36.0, Neddyl block 3.5, SR-BI uptake up -36.0 and UBC13 inh 44.3.
Screening COc1ccc(C(=O)Nc2ccccc2N2CCCCC2)cc1[N+](=O)[O-] returned SR-BI HDL uptake 77.5*, Neddyl block -10.4, SR-BI uptake up -77.5 and UBC13 inh -6.8.
For Cn1c(=O)c2cc3ccc(Cl)cc3nc2n(C)c1=O the results were Neddyl block -23.8 and UBC13 inh 2.5.
O=C(CCN1CCN(c2ccccc2)CC1)N/N=C/c1ccccc1O was read as SR-BI HDL uptake 1.3, Neddyl block 42.2*, SR-BI uptake up -1.3 and UBC13 inh -2.3.
